# Test results taken from ChEMBL document CHEMBL4364258, “Discovery of novel benzofuran-based compounds with neuroprotective and immunomodulatory properties for Alzheimer's disease treatment” (Eur J Med Chem, 2019).
# pIC50, pKi: −log10 of the molar value. The source made the active and inactive calls. No cut-off for these calls is given here.
# Key:
# [1] = molecular target: T1, Cannabinoid receptor 1 (Homo sapiens, UniProt P21554); experiment: Displacement of 3[H]-CP55940 from human recombinant CB1 receptor expressed in HEK293 cell membranes measured after 90 mins by Cheng-Prusoff equation analysis
# [2] = molecular target: T2, Cannabinoid receptor 2 (Homo sapiens, UniProt P34972); experiment: Displacement of 3[H]-CP55940 from human recombinant CB2 receptor expressed in HEK293 cell membranes measured after 90 mins by Cheng-Prusoff equation analysis
# [3] = molecular target: T3, Cholinesterase (Homo sapiens, UniProt P06276); experiment: Inhibition of human recombinant BuChE using butyrylthiocholine iodide as substrate preincubated for 20 mins followed by substrate addition by Ellman's spectrophotometric method
# [4] = molecular target: T2, Cannabinoid receptor 2; experiment: Displacement of 3[H]-CP55940 from human recombinant CB2 receptor expressed in HEK293 cell membranes measured after 90 mins
# [5] = molecular target: T1, Cannabinoid receptor 1; experiment: Displacement of 3[H]-CP55940 from human recombinant CB1 receptor expressed in HEK293 cell membranes measured after 90 mins
# [6] = molecular target: T3, Cholinesterase; experiment: Inhibition of human recombinant BuChE at 25 uM using butyrylthiocholine iodide as substrate preincubated for 20 mins followed by substrate addition by Ellman's spectrophotometric method relative to control
# [7] = organism: Homo sapiens; experiment: Selectivity index, ratio of Ki for displacement of 3[H]-CP55940 from human recombinant CB1 receptor expressed in HEK293 cell membranes to Ki for displacement of 3[H]-CP55940 from human recombinant CB2 receptor expressed in HEK293 cell membranes
# [8] = test system: SH-SY5Y; experiment: Cytotoxicity against human SH-SY5Y cells assessed as effect on cell viability up to 5 uM after 24 hrs by MTT assay; type: cell-based
# Summary of the method: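 SH-SY5Y cells grown in DMEM with 10% FBS, 2 mM L-glutamine and penicillin/streptomycin, seeded 2×10^4 cells/well, 24 h, then exposed 24 h to 1.25–40 µM. Viability read as MTT reduction: MTT 0.5 mg/mL in HBSS 2 h at 37 °C, formazan dissolved in isopropanol, absorbance 570 nm (reference 690 nm).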
# [9] = test system: N9; experiment: Immunomodulatory activity in LPS-induced mouse N9 cells assessed as reduction in TREM2 expression at 5 uM after 24 hrs by Western blotting analysis relative to control; type: functional, cell-based
# Summary of the method: (§1)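 N9 microglia on poly-L-lysine in DMEM high glucose with 10% FBS, plated 2.5×10^5 cells/35 mm dish. Activated with LPS 100 ng/mL together with 0, 5 or 10 µM compound in serum-free DMEM for 24 h. Lysates run on 12.5% SDS-PAGE and immunoblotted for iNOS or TREM2, with GAPDH as loading control, ECL detection. Densitometry given as % of LPS alone, three experiments.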
# [10] = test system: SH-SY5Y; experiment: Neuroprotection against amyloid beta (1 to 42) induced toxicity in human SH-SY5Y cells after 4 hrs by MTT assay; type: functional, cell-based
# Summary of the method: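 SH-SY5Y cells seeded 3×10^4/well, 24 h, then treated 4 h with Aβ1-42 oligomers (10 µM) plus compound at 0.625–5.0 µM. Read by MTT formazan exocytosis assay: MTT 0.5 mg/mL in HBSS 1 h at 37 °C, intracellular formazan dissolved in 1% Tween 20, absorbance 570 nm (reference 690 nm). At least three independent experiments.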
# [11] = test system: N9; experiment: Immunomodulatory activity in LPS-induced mouse N9 cells assessed as reduction in iNOS expression at 5 uM after 24 hrs by Western blotting analysis relative to control; type: functional; conditions: N9, 24 h; summary of the method: as §1
# [12] = molecular target: T2, Cannabinoid receptor 2; experiment: Inverse agonist activity at recombinant human CB2R expressed in CHOK1 cells assessed as increase in NKH477-stimulated intracellular cAMP levels after 30 mins by chemiluminescent based cAMP Hunter assay; type: functional, cell-based
# Summary of the method: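 CHO-K1 cells stably expressing human CB2R, 30,000 cells/well, held overnight. Compound dose-response with NKH-477 (forskolin analogue, 25 µM) for 30 min at 37 °C. cAMP measured by enzyme-fragment-complementation chemiluminescence. Normalized with NKH-477 alone = 100%. Three independent experiments in triplicate, mean ± SEM.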
# [13] = molecular target: T2, Cannabinoid receptor 2; experiment: Potency index, ratio of SR144528 Ki to compound Ki for displacement of 3[H]-CP55940 from human recombinant CB2
# [14] = molecular target: T2, Cannabinoid receptor 2; experiment: Inverse agonist activity at recombinant human CB2R expressed in CHOK1 cells assessed as increase in NKH477-stimulated intracellular cAMP levels preincubated for 15 mins followed by CB2 agonist JWH-133 addition and measured after 30 mins by chemiluminescent based cAMP Hunter assay; type: functional, cell-based
# [15] = molecular target: T3, Cholinesterase; experiment: Potency index, ratio of galanthamine IC50 to compound IC50 for inhibition of human recombinant BuChE
# [16] = test system: N9; experiment: Downregulation of total GAPDH in LPS-induced mouse N9 cells at 5 uM after 24 hrs by Western blotting analysis; type: ADME, cell-based; conditions: n9, 24 h; summary of the method: as §1
# T2 sequence (P34972 whole entry): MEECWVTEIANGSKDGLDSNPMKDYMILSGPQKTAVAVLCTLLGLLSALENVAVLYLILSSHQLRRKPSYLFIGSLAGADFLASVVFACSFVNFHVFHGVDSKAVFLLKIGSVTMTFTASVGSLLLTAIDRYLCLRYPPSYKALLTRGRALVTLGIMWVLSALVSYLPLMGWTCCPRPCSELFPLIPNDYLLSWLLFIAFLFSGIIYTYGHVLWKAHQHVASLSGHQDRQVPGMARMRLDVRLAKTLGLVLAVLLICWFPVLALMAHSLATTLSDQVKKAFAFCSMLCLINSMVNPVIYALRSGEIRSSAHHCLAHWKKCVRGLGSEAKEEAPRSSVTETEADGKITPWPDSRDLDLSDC
# T3 sequence (P06276 whole entry): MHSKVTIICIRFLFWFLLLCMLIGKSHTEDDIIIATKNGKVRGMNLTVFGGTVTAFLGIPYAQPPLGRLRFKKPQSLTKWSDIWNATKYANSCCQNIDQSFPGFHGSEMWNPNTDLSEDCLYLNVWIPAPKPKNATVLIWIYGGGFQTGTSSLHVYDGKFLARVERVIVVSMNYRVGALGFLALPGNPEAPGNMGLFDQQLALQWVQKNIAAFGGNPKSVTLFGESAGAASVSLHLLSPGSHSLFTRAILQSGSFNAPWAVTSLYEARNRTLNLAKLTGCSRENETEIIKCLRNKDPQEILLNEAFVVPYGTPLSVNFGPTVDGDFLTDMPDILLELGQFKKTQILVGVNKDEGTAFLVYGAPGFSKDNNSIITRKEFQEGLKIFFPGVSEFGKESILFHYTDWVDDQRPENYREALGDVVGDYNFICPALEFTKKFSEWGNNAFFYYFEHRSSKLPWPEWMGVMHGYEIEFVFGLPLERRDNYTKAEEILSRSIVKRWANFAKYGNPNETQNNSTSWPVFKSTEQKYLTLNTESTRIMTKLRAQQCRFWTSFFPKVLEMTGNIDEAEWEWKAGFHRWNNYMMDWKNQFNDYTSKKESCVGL
# T1 sequence (P21554 whole entry): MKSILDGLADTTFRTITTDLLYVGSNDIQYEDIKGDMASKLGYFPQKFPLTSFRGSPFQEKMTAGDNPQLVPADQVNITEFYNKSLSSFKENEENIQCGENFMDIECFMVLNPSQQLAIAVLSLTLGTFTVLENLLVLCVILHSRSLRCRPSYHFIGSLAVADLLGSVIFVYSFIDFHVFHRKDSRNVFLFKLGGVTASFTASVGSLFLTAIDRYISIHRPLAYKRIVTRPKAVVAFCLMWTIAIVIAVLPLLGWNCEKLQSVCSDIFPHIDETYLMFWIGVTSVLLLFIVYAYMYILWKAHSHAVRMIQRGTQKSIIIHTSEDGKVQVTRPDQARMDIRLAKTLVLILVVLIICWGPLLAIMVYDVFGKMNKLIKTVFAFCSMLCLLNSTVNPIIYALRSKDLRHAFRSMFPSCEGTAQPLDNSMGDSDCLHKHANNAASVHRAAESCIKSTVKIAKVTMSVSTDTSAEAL
Structure (SMILES),pKi [1],pKi [2],pIC50 [3],pIC50 [4],pIC50 [5],inhibition [6],Ratio Ki [7],Activity [8],Activity [9],Activity [10],inhibition at 5 µM [11],Activity [12],Ratio Ki [13],Activity [14],Ratio IC50 [15],Activity [16]
COc1ccc(-c2oc3ccccc3c2C(=O)c2ccc(N(Cc3cc(F)cc(F)c3)Cc3cc(F)cc(F)c3)cc2)cc1,< 5.00,< 5.00,4.93,< 5.00,< 5.00,67%,,,,,,,,,,
CCCCCCCNc1ccc(C(=O)c2c(-c3ccc(OC)cc3)oc3ccccc23)cc1,5.78,6.39,,5.81,5.23,30.2%,4,,,,,,,,,
COc1ccc(-c2oc3ccccc3c2C(=O)c2ccc(NCc3ccc(F)cc3)cc2)cc1,6.11,7.70,,7.15,5.49,60.8%,39,Non-Toxic,inactive,Dose-dependent effect,83%,,,,,
COc1ccc(-c2oc3ccccc3c2C(=O)c2ccc(OCCCCN(C)Cc3ccccc3)cc2)cc1,6.07,< 5.00,3.66,< 5.00,5.45,35.2%,,,,,,,,,,
COc1ccc(-c2oc3ccccc3c2C(=O)c2ccc(-n3cc(COc4cccc(F)c4)nn3)cc2)cc1,< 5.00,< 5.00,,< 5.00,< 5.00,< 10%,,,,,,,,,,
COc1ccc(-c2oc3ccccc3c2C(=O)c2ccc(N(C)Cc3ccc(F)cc3)cc2)cc1,7.70,8.57,,8.00,7.10,< 10%,7.4,Non-Toxic,inactive,,60%,Active,600,Dose-dependent effect,,
COc1ccc(-c2oc3ccccc3c2C(=O)c2ccc(NCc3ccccc3)cc2)cc1,< 5.00,6.77,,6.18,< 5.00,< 10%,> 59,,,,,,,,,
COc1ccc(-c2oc3ccccc3c2C(=O)c2ccc(NCc3ccccn3)cc2)cc1,< 5.00,5.87,,5.29,< 5.00,15.3%,> 7.5,,,,,,,,,
COc1ccc(-c2oc3ccccc3c2C(=O)c2ccc(N(Cc3ccccc3)Cc3ccccc3)cc2)cc1,< 5.00,6.04,,5.44,< 5.00,30.9%,> 11,,,,,,,,,
COc1ccc(-c2oc3ccccc3c2C(=O)c2ccc(NCC3CC3)cc2)cc1,6.33,6.96,,6.39,5.78,22.4%,4.3,,,,,,,,,
COc1ccc(-c2oc3ccccc3c2C(=O)c2ccc(NCc3cc(F)cc(F)c3)cc2)cc1,< 5.00,6.52,,5.94,< 5.00,< 10%,> 33,,,,,,,,,
COc1ccc(-c2oc3ccccc3c2C(=O)c2ccc(OCCCN(C)Cc3ccccc3)cc2)cc1,6.30,6.92,3.87,6.36,5.69,35%,4.2,,,,,,,,,
COc1ccc(-c2oc3ccccc3c2C(=O)c2ccc(N(Cc3ccc(F)cc3)Cc3ccc(F)cc3)cc2)cc1,< 5.00,6.37,5.22,5.78,< 5.00,75%,> 23,,,,,,,,,
COc1ccc(-c2oc3ccccc3c2C(=O)c2ccc(NCc3ccc(C#N)cc3)cc2)cc1,5.59,7.70,,7.05,5.04,< 10%,130,,,,,,,,,
COc1ccc(-c2oc3ccccc3c2C(=O)c2ccc(OCCN(C)Cc3ccccc3)cc2)cc1,6.37,6.16,4.85,5.58,5.82,65%,0.6,,,,,,,,,
CCCCCNc1ccc(C(=O)c2c(-c3ccc(OC)cc3)oc3ccccc23)cc1,7.10,7.15,5.41,6.59,6.52,72.2%,1.1,,,,,,,,,
COc1ccc(CNc2ccc(C(=O)c3c(-c4ccc(OC)cc4)oc4ccccc34)cc2)cc1,< 5.00,5.99,,5.41,< 5.00,< 10%,> 10,,,,,,,,,
COc1ccc(-c2oc3ccccc3c2C(=O)c2ccc(OCCCCCN(C)Cc3ccccc3)cc2)cc1,5.75,< 5.00,5.96,< 5.00,5.14,> 90%,,,,,,,,,19,
CN(CCCCCCCOc1ccc(-c2oc3ccccc3c2C(=O)c2ccccc2)cc1)Cc1ccccc1,,,,,,,,,,,,,,,,Toxic
